Bioassay records (PubChem BioAssay)
Beta apoptosis = beta cell apoptosis inhibition; INS-1E cytokine-induced death, ATP luminescence, 48 h; percent of positive-control rescue, neutral wells zero; protection from apoptosis, % (no concentration beside the values); 300,000 compounds, 0.8% hits; AID 435005;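 active = Every replicate reaches about 75%, or at least half do and their mean reaches it too, limit read from the data; inconclusive = At least half of replicates reach the limit but their mean does not; inactive = Under half of replicates reach the limit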;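 note: higher means more ATP so stronger rescue from cytokine killing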
CSC inhib = blocks cancer stem cells | 300,000 compounds, 1.1% hits | AID 2717 | cancer stem cell-like cells viability, luminescence | inhibition, % at 7.5 µM; in the data active = inhibition above about 75%; inconclusive = no clear call, values can overlap the other calls; tested in HMLE shEcad cells
Mdm2 MdmX PPI = disrupts the human Mdm2-MdmX interaction | SaOS-2 split-luciferase Mdm2/MdmX complementation, luminescence | inhibition, % at 8 µM | 330,000 compounds, 3% hits | AID 485346;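 active = inhibition of at least 50% at 8 µM in the primary screen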
T cruzi repl = T. cruzi replication inhibition; T. cruzi beta-gal in NIH3T3, luminescence, 90 h; inhibition, % (concentration not given with the values); 300,000 compounds, 1.4% hits; AID 1885;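 active = mean inhibition across valid replicates above about 55%, limit read from the data; inconclusive = mean below that limit but half or more replicates reach it; inactive = mean below it, under half of replicates reach it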;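 note: signal also drops with host cell toxicity which is not excluded here; higher percent means less beta-gal luminescence so fewer parasites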
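System: mouse NIH/3T3 fibroblasts infected with β-gal-expressing T. cruzi Tulahuen C4 / Input: NIH/3T3 cells, 5,000 per well / Buffer or medium: Low-serum DMEM with 2% FBS / Probe or stimulus: 5000 reporter trypomastigotes per well / Schedule: ≥90 h infection period, 3 h prior cell attachment / Measured by: GalScreen luminescence, 60 min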
SKKanGAS inh = blocks kanamycin growth of S. pyogenes SKKanGAS strain; BacTiter-Glo, 6 h; inhibition, % at 7.5 µM; 300,000 compounds, 1.3% hits; AID 1662;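 active = mean replicate score, as percent of positive control median, at least 50; inconclusive = mean below 50 but one replicate at or above 50; inactive = mean and every replicate below 50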;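 note: strain carries kanamycin resistance gene driven by streptokinase promoter and grows in 40 µg/ml kanamycin; loss of luminescence reflects streptokinase promoter inhibition or plain growth inhibition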
Calb FLC = C. albicans growth modulation with fluconazole | C. albicans CaCi-2 (fluconazole-resistant clinical isolate) + fluconazole, Alamar Blue growth, 48 h | growth inhibition, % (test concentration not listed) | 300,000 compounds, 0.57% hits | AID 1979;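 active = growth inhibition above about 58% in most replicates, limit read from the data, passing the limit was not always enough; inconclusive = exactly half the replicates above a set limit; inactive = most replicates below a set limit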;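 note: all wells also contain fluconazole at 8 µg/ml as a sub-toxic cotreatment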
Mdm2-MdmX conf = human Mdm2/MdmX binding inhibition, confirmed; inhibition, % at 8 µM; luminescent assay; shares compounds with Mdm2 MdmX PPI; 10,000 compounds, 55% hits; AID 489028; in the data active = inhibition above about 40%
FLuc counter = full-length luciferase inhibition in Mdm2/MdmX counter-screen; SaOS-2 full-length luciferase counterscreen, luminescence; shares compounds with Mdm2 MdmX PPI; inhibition, % at 8 µM; 6,200 compounds, 77% hits;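 active = mean inhibition at 8 µM reaching about 37%, which flags the compound as non-specific, limit read from the data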;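 note: p53-null SaOS-2 cells with luciferase driven by a doxycycline-inducible promoter; compound on cells about two nights before reading with doxycycline added after day one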
Each line names hits and unclear results; the compound was inactive in the other large screens (follow-up assays come after a bar, where shown). Only some compounds are listed: those with a hit (about 5.7% of all), similar ones and a draw of the others.

COc1ccc(-c2c(-c3cc(OC)cc(OC)c3)n(C)c3ccc(-c4cnc(N)nc4)cc23)cc1	none (no result: CSC inhib, T cruzi repl, SKKanGAS inh, Calb FLC)
CCc1c(C)sc(NC(=O)c2cc(-c3cc(OC)ccc3OC)on2)c1C#N	Mdm2 MdmX PPI 97 | Mdm2-MdmX conf 46 | FLuc counter 68
Oc1ccc2ccccc2c1C=NCc1cn2ccsc2n1	Mdm2 MdmX PPI 51 | Mdm2-MdmX conf inactive
FC(F)(F)c1nnc2c(Sc3ccccc3)nc3ccc(Cl)cc3n12	Beta apoptosis 96, Mdm2 MdmX PPI 97, T cruzi repl inconclusive | Mdm2-MdmX conf 99 | FLuc counter inactive
CC(=O)NC1C(=O)N(Cc2ccccc2)c2ccc(Br)cc21 (stereo not drawn)	Mdm2 MdmX PPI 75.0 | Mdm2-MdmX conf 42.0 | FLuc counter 48.9
Cc1nc2c(-c3ccccc3)cnn2c(N)c1-c1ccccc1	Mdm2 MdmX PPI 82.9 | Mdm2-MdmX conf 77.3 | FLuc counter 147.8
C=CCN(C(=O)c1ccc2c(c1)nnn2C)c1ccccc1	none
CC1(C)CC(=O)C2=C(C1)NC(SCC(=O)Nc1ccccc1)=C(C#N)C2c1ccco1 (stereo not drawn)	none
COC(=O)c1ccc(NC(=O)CN2CCN(S(=O)(=O)c3ccc(Br)cc3)CC2)cc1	none
COc1ccccc1NC(=O)c1ccc(NC(=O)COC(=O)C2(C)CC2(Cl)Cl)cc1 (stereo not drawn)	none
COc1cccc(-c2c(-c3cc(OC)cc(OC)c3)n(C)c3ccc(-c4cnc(N5CCOCC5)nc4)cc23)c1	Mdm2 MdmX PPI 71 (no result: T cruzi repl, SKKanGAS inh, Calb FLC) | Mdm2-MdmX conf inactive
CC(C)Oc1ccc(C(=O)Nc2nc3ccccc3[nH]2)cc1	Mdm2 MdmX PPI 69, SKKanGAS inh 55 | Mdm2-MdmX conf 67 | FLuc counter 46
COc1ccc(Cl)cc1C(Nc1cccnc1)c1ccc2cccnc2c1O (stereo not drawn)	Mdm2 MdmX PPI 67, T cruzi repl 72, SKKanGAS inh 69, Calb FLC 102 (no result: Beta apoptosis) | Mdm2-MdmX conf 63 | FLuc counter 44
NC(=O)c1ccccc1OCC(=O)N1CCc2ccccc2C1	none
Cc1sc(NC(=O)c2cc(-c3ccccc3)nc3ccccc23)c(C(N)=O)c1C	T cruzi repl inconclusive
CCCN(CC(=O)Nc1cc(Cl)cc(Cl)c1)CC(=O)Nc1ccc(F)c(F)c1F	Mdm2 MdmX PPI 52, SKKanGAS inh 82 (no result: CSC inhib) | Mdm2-MdmX conf inactive
CCOc1ccc(CCNc2nc3ccc(C)cc3n3cnnc23)cc1OCC	none
Cc1cc(C)nc(/N=C(\N)Nc2ccc(CC(=O)OC(C)C)cc2)n1	none (no result: Beta apoptosis)
CCn1c(SCC(=O)Nc2ccc3c(c2)n(C)c(=O)n3C)nnc1-c1ccncc1	none
COc1ccc(N(C(=O)c2cccnc2)S(=O)(=O)c2ccc(F)cc2)cc1	none (no result: CSC inhib)
Cc1cc(C)c(NC(=O)CNC(=O)c2cc([N+](=O)[O-])ccc2N2CCOCC2)c(C)c1	none
COc1ccc2cc(C=NS(=O)(=O)c3ccc(C)cc3)n(C)c2c1	none (no result: T cruzi repl, SKKanGAS inh, Calb FLC)
CCS(=O)(=O)c1ccc(OC)c(N=Nc2ccc(O)c3ncccc23)c1	Beta apoptosis 108.2, Mdm2 MdmX PPI 70.5 | Mdm2-MdmX conf 53.5 | FLuc counter 50.3
C=CC[C@@H](CC(=O)N(CCO)Cc1ccccc1)C(=O)N[C@H](COC(=O)[C@@H](CC=C)Cc1ccc(F)cc1)Cc1ccccc1	Mdm2 MdmX PPI 70 (no result: T cruzi repl, SKKanGAS inh, Calb FLC) | Mdm2-MdmX conf inactive
CCN1CCCC1CNC(=O)c1cc2c(-c3ccc(Cl)cc3)nn(C)c2s1 (stereo not drawn)	Mdm2 MdmX PPI 65 (no result: Beta apoptosis) | Mdm2-MdmX conf inactive
CCn1nc(C)c(CNC(=O)C2CCC(=O)N(CCc3ccc(OC)cc3)C2)c1C (stereo not drawn)	none
CCSc1c([N+](=O)[O-])c(=O)n(-c2ccccc2)c2ccccc12	none
O=C(CCl)N(C/C=C/c1ccccc1)c1ccc2c(c1)OCCO2	Mdm2 MdmX PPI 79, T cruzi repl 93 | Mdm2-MdmX conf 67 | FLuc counter inactive
CCCOc1ccccc1/C=C1\SC(N2CCCCC2)=NC1=O	Mdm2 MdmX PPI 86 (no result: Beta apoptosis) | Mdm2-MdmX conf 62 | FLuc counter 64
N#Cc1cc(N2CCCCC2)c([N+](=O)[O-])cc1C#N	none
Cc1nc(N)c(C#N)c(-c2cccnc2)c1C	Mdm2 MdmX PPI 51.1 | Mdm2-MdmX conf inactive
Cc1cc(C)c2nc(N(CCCN(C)C)C(=O)c3ccc(S(=O)(=O)N4CCCCCC4)cc3)sc2c1	Mdm2 MdmX PPI 80 (no result: Beta apoptosis) | Mdm2-MdmX conf 50 | FLuc counter 71
O=S(=O)(Nc1cccc2c1CCCC2)c1ccc(Cl)cc1	SKKanGAS inh inconclusive
COc1ccc(C(=O)COC(=O)CCNS(=O)(=O)c2ccccc2)cc1Br	none
CC1CCCCN1S(=O)(=O)c1ccc(C(=O)Nc2nnc(-c3ccncc3)o2)cc1 (stereo not drawn)	none
COC(=O)c1cn(NC(=O)Cn2nc([N+](=O)[O-])c(Br)c2C)c(=O)c2ccccc12	none
CC[C@]12c3[nH]c4cc(-c5ccco5)ccc4c3CCN1C(=O)[C@@H](CC(=O)NCC13CC4CC(CC(C4)C1)C3)C[C@@H]2C(=O)N1CCN(C(=O)c2ccco2)CC1	none (no result: Beta apoptosis, CSC inhib, T cruzi repl, SKKanGAS inh, Calb FLC)
COc1ccc(-c2oc3cc(OC)c(O)c(OC)c3c(=O)c2OC)cc1O	Mdm2 MdmX PPI 64 | Mdm2-MdmX conf 42 | FLuc counter inactive
CCOc1nc2ccccc2cc1C=O	none
O=C(N/N=C/c1ccc(OC(=O)c2cccs2)cc1)c1ccccn1	none
OCCN1CCN(CC/C=C2/c3ccccc3Sc3ccc(C(F)(F)F)cc32)CC1	none
CC[C@]12c3[nH]c4ccc(Cl)cc4c3CCN1C(=O)[C@@H](CC(=O)NCC13CC4CC(CC(C4)C1)C3)C[C@@H]2C(=O)N1CCN(C(=O)c2ccco2)CC1	Mdm2 MdmX PPI 87 (no result: Beta apoptosis, CSC inhib, T cruzi repl, SKKanGAS inh, Calb FLC) | Mdm2-MdmX conf 41 | FLuc counter 38
CC(C)(C)C(=O)Nc1ccc(N=Nc2ccccc2)cc1	Mdm2 MdmX PPI 71 | Mdm2-MdmX conf 73 | FLuc counter 136
CCc1ccc(OCCNC(=O)c2ccccc2SCc2ccccc2)cc1	Mdm2 MdmX PPI 80 | Mdm2-MdmX conf 80 | FLuc counter 57
Cc1cc(N2CCCCC2)n2ncc(-c3ccccc3)c2n1	none
NC[C@H](O)c1ccc(O)c(O)c1	none (no result: T cruzi repl, SKKanGAS inh, Calb FLC)
Oc1c(CNc2ccccc2)cc(COCc2ccccc2)c2cccnc12	Mdm2 MdmX PPI 70 (no result: Beta apoptosis, CSC inhib, T cruzi repl, SKKanGAS inh, Calb FLC) | Mdm2-MdmX conf 45 | FLuc counter 79
CCn1c(C)cc(C(=O)COC(=O)c2ccccc2[N+](=O)[O-])c1C	Mdm2 MdmX PPI 96.3 (no result: T cruzi repl, SKKanGAS inh, Calb FLC) | Mdm2-MdmX conf 96.3 | FLuc counter 53.2
O=C(Nc1cc(S(=O)(=O)N2CCCCC2)ccc1Cl)c1ccccc1NS(=O)(=O)c1ccc(F)cc1	Beta apoptosis 130, CSC inhib 83, Calb FLC inconclusive (no result: Mdm2 MdmX PPI)
O=C(Nc1nc2ccc(F)cc2s1)c1ccccn1	Beta apoptosis 76, Mdm2 MdmX PPI 93, SKKanGAS inh 98 | Mdm2-MdmX conf 65 | FLuc counter 58
